Test results reported in paper PMC5598389 (Toxicology Reports, 2015).
Structures can show the parent of a compound that is named as a salt. Where two headings read alike, the source gives them in different places.

Assays:
[1] = Pharmacokinetics of S2227 and M179 hydrochloride in mice; assay type: in vivo, male CD-1 mice; details: oral, mice
Method in brief: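 Two groups of 28 male Crl:CD-1(ICR) mice were gavaged with a 1% methylcellulose suspension of either parent (30 mg/kg) or the equimolar secondary amine hydrochloride (20 mg/kg). Blood was taken by cardiac puncture from 4 mice/group/time point at about 15 and 30 min and 1, 2, 4, 8 and 24 h. Plasma levels of parent and metabolites gave Cmax and AUClast.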

[2] = tested on: bone marrow polychromatic erythrocytes; experiment: In vivo micronucleus assay, bone marrow PCEs; parameters: species or system CD-1 mice; details: dose range finding
Method in brief: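 Crl:CD-1(ICR) mice were gavaged for three consecutive days in 1% methylcellulose at 10 mL/kg. Dose-range phases used 3/sex/group: parent at 500–2000 mg/kg, amine salt at 125–2000 mg/kg/day. Definitive phases used 6/sex (parent) or 5/sex (amine), with MMS 40 mg/kg/day as positive control. Micronuclei were scored in 2000 bone marrow PCEs per animal, and the PCE/total erythrocyte ratio was used for cytotoxicity.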

[3] = ref Chi, unpublished results, cited from earlier work

| SMILES | fold higher exposure of M179 in plasma than after an equimolar dose of S2227 [1] | Mortality ([2]; females, 2000 mg/kg) | Mortality ([2]; males, 1000 mg/kg/day) | Mortality ([2]; males, 2000 mg/kg) | AUC0-8h ratio (acid/amine) ([3]; jugular vein (JV)) | AUC0-8h ratio (amide/acid) ([3]; jugular vein (JV)) | AUC0-8h ratio (acid/amine) ([3]; portal vein (PV)) | AUC0-8h ratio (amide/acid) ([3]; portal vein (PV)) |
| --- | --- | --- | --- | --- | --- | --- | --- | --- |
| c1csc(CNc2cc[nH]n2)c1 [M179 hydrochloride salt, N-(2-thienylmethyl)-1H-pyrazol-3-amine] | 158 fold | 3/3 | 2/3 | 3/3 |  |  |  |  |
| CCN(Cc1cccs1)C(=O)COc1ccc(C)cc1 [S5031, 2-(4-methylphenoxy)-N-ethyl-N-(2-thienylmethyl) acetamide] |  |  |  |  | 23.0 | 0.013 | 13.3 | 0.52 |
